Results collected from several papers.
Protocols differ between the studies behind these lines.
Read-out: enzyme activity
Action: inhibitor
IGF1R: Insulin-like growth factor 1 receptor (IGF1R, Homo sapiens, UniProt P08069)
IGF1R phosphorylated: Insulin-like growth factor 1 receptor, phosphorylated (IGF1R, Homo sapiens, UniProt P08069)

`Nc1nc(Nc2ccccc2)sc1C(=O)c1c(F)cccc1F` has a remaining activity of 80% (IGF1R; 10 µM).
`Cc1[nH]c(/C=C2\C(=O)Nc3ccc(F)cc32)c(C)c1C(=O)N[C@H]1CCN(C(=O)N(C)C)C1` has a remaining activity of 106% (IGF1R; 1 µM).
`O=C(Nc1cnn(-c2csc(C(=O)NC3COC3)c2)c1)Nc1c(F)cccc1Cl` has a remaining activity of 94.9% (IGF1R; 5 µM).
`Cc1cnc(NC2CCOCC2)nc1-n1cnc(C(=O)NC(CN)c2cc(F)cc(Cl)c2)c1` (stereo not shown) has a remaining activity of 103% (IGF1R; radiometric; 1 µM).
`COc1cc(Nc2cnc(C#N)c(O[C@H](C)CN(C)C)n2)ncc1-c1cnn(C)c1` has a remaining activity of 73% (IGF1R; radiometric; 10 µM).
The remaining activity of `CC(C)(C)c1nc(-c2cccc(NS(=O)(=O)c3c(F)cccc3F)c2F)c(-c2ccnc(N)n2)s1` is reported as 81% (IGF1R; radiometric; 1 µM).
For `CCCOc1ccc(OC)c(F)c1C(=O)c1ccc(C(=O)N[C@@H]2CNC[C@H]2NC(=O)c2ccc3[nH]ncc3c2)cc1`, the remaining activity was 76% (IGF1R phosphorylated; 10 µM).
`Cc1ccc(NC(=O)c2ccc(C)c(C(F)(F)F)c2)cc1C#Cc1nn(C2CCC(O)CC2)c2ncnc(N)c12` (stereo not shown) has a remaining activity of 91% (IGF1R phosphorylated; 10 µM).
For `FC(F)c1nc2ccccc2n1-c1nc(N2CCOCC2)nc(N2CCOCC2)n1`, the remaining activity was 87% (IGF1R; 10 µM).
The remaining activity of `CCN(CC)c1ccc(C2=NNC(=O)CC2C)cc1[N+](=O)[O-]` (stereo not shown) is reported as 86% (IGF1R; 10 µM).
For `CCN(CC)CCNC(=O)c1c(C)[nH]c(/C=C2\C(=O)Nc3ccc(F)cc32)c1C`, the remaining activity was 67% (IGF1R; 1 µM).
`CC(C)(O)[C@H]1CC[C@H](Nc2ccc3ncc(-c4cccc(C(F)(F)F)c4)n3n2)CC1` has a remaining activity of 99.2% (IGF1R; 1 µM).
The remaining activity of `CC(C)(C)C(=O)c1sc(NC2CCCCC2)nc1N` is reported as 118% (IGF1R; 10 µM).
